Measured values reported in the EternaBench riboswitch data.

System: MS2 coat protein
Test: apparent Kd, MS2 coat protein; higher = weaker binding; RNA-MaP array; FMN 200 µM where present
Procedure, shortened: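 Binding was read on Illumina sequencing-chip clusters where stalled E. coli RNA polymerase had transcribed each design. A titration of SNAP-549-labelled MS2 coat protein began at 0.7 or 1.5 nM and doubled to 3 µM, once without ligand and once with constant ligand, in 100 mM Tris-HCl pH 7.5, 80 mM KCl, 4 mM MgCl2, BSA, DTT, yeast tRNA and Tween-20. The apparent Kd is the median of filtered per-cluster binding-curve fits, based on green signal normalised to red-channel RNA signal and control-cluster median Fmax.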

[1] = designed as: OFF switch for flavin mononucleotide, no ligand
[2] = ligand present: flavin mononucleotide, designed as: OFF switch for flavin mononucleotide
[3] = designed as: ON switch for flavin mononucleotide, no ligand
[4] = ligand present: flavin mononucleotide, designed as: ON switch for flavin mononucleotide

Sequence	apparent Kd [1] [nM]	apparent Kd [2] [nM]	apparent Kd [3] [nM]	apparent Kd [4] [nM]
GAUUGACAUGAGGAUCACCCAUGUGAGGAUAUCGGCCGGAUCUUGUUAGCUUCCAUCGCGAGAAGGCACAUAGG	66.1	73.5		
GAUUGAGAGCAGGAUAUCUUAGAAAUGUAUGAAAGAGAAGGGCUCACAUGAGGAUCACCCAUGUGGUCCUAGAU	32.7	256		
GCAAACACAUGAGGAUCACCCAUGUGGAAAGAGCAAUUAGGCUAGGAUAUUCAUGUCGUUUGCAAGAAGAAGGAGCCAUAGUGG			560	157
GCAAAGCCUGACAUGAGGAUCACCCAUGUUAGAUUGUUAUGUCAGGAUAUUGUCUAGACCCUAGACAAGAAGGGAUGCUUUGCA			472	29.1
GCAACGCUUGACAUGAGGAUCACCCAUGUUAGAUUGUUAUGUCAGGAUAUAGUCUAGAAACUAGACUAGAAGGGAUAUGUUGCU			269	44.2
GCAAUCGCAUGAGGAUAUGCUCGAGUUUAGAGAGCAGAAGGCAUGUCAUAAGACAUGAGGAUCACCCAUGUAGUUAAAAUGGCA			39.9	9.42
GCACAUGAGGAUCACCCAUGUGGUCCAGAAGGCCAGAGGACUUGCUUUUAGCAAGUCCUUCAAAUGGAGGAUAUGGAGGGUUCU			237	42
GCACAUGAUACAGGAUAUGUAUUGGAAUAUAUAAUGAAUUAGAUGAAAUUGACAGAAGGGUAGACAUGAGGAUCACCCAUGUGC	324	186		
GCACAUGAUACAGGAUAUGUUUUGGAUUUUAUAUGCAGUUAUUUUAUUUUGACAGAAGGGUAUACAUGAGGAUCACCCAUGUGC	76.3	48.1		
GCACGAGACUAAGGAUAUGGUGUACCUACAUGUAACAUGAGGAUCACCCAUGUAGUAAGUAUGAUUCAGAAGGUAGAGACGUGC			47.3	18.6
GCACGGUAUGUAGGAUAUGCAUAGCAUUGCUAUGCAGAAGGACAUGAGGAUCACCCAUGUAUGUAUUCCAUACAAUUCCCGUGC	5.41	5.82		
GCACUGGAUGUAGGAUAUCAGGACGAUAAGUCCUGAGAAGGACAUGAGGAUCACCCAUGUAAAACUUCACCAGUGCAUAAUAUA	13.3	15.9		
GCACUGGAUGUAGGAUAUCAGGACGAUAAGUCCUGAGAAGGACAUGAGGAUCACCCAUGUGACUCAUAACCAGUGCAUAAUAUA	27	142		
GCACUUUUAUUUGAACCGAUACGAACAUGAGGAUCACCCAUGUAGGAUAUGCUAAAAGUUGUGAUGCAGAAGGACAUUAAGUGC	7.73	9.21		
GCACUUUUAUUUGAACCGUUUCGAACAUGAGGAUCACCCAUGUAGGAUAUGCUAAAAGUUGUGAUGCAGAAGGACAUUAAGUGC	6.94	7.5		
GCAGAAGUAGUGAGGAUAUGCUCUACCUCGGUAGAGCAGAAGGCACAUGAGGAUCACCCAUGUGAUUCUUCUGC	26.9	158		
GCAGACGUAGUGAGGAUAUGCUCUACCUCGGUAGAGCAGAAGGCACAUGAGGAUCACCCAUGUGAUUUCUCUGC	37.2	421		
GCAGACGUAGUGAGGAUAUGCUCUACCUCGGUAGAGCAGAAGGCACAUGAGGAUCACCCAUGUGGCUCCUCUGC	16.2	25.1		
GCAGCAAUCUAAAACAUGAGGAUCACCCAUGUCGAGAGAUAUGAGGAUAUGCAUCUGAAGAAGAUGCAGAAGGCAUUGUGCUGC			8.1	6.15
GCAGCACACAUUAACAUGAGGAUCACCCAUGUCAAAAGACAUGAGGAUAUGCAUCUGAAGAAGAUGCAGAAGGCAUUGUGCUGC			467	24.2
GCAGCACAGAUUUACAUGAGGAUCACCCAUGUCUAUUAAGAUGAGGAUAUGCUUCGAAUGAUGUUGCAGAAGGCAUUGUGCUGC			10.9	6.6
GCAGCCGAUGCAGGAUAUCAGCACGUGUAGUGCUGAGAAGGGCACAUGAGGAUCACCCAUGUGAUCAAUUAAUAUCGAUGCUGC	6.56	14.3		
GCAGCGCCUGACAUGAGGAUCACCCAUGUUCCAUUGUUGAGUCAGGAUAUAGUCUAGAAACUAGACUAGAAGGGAUAUGCUGCU			70.2	50.8
GCAGCGUCUGCAGGAUAUCAGCACGUGUAGUGCUGAGAAGGGCACAUGAGGAUCACCCAUGUGAUCAAUUAAUAGACAUGCUGC	6.98	15.5		
GCAGCUAAUGCAGGAUAUCAGCACGUGUAGUGCUGAGAAGGGCACAUGAGGAUCACCCAUGUGAUCAAUUAAUAUUAAUGCUGC	24.9	152		
GCAGGCUUCGAGAAGGACAUGAGGAUCACCCAUGUGCGUGUGAAGCAGCCGUGAGGCUGCAUCAUGUAGGAUAUCGGAGUCUGU	77.8	650		
GCAGGUCGGAAGGAUAUGAAUCUGCUCGCAGUUUCAGAAGGUCUGACAUGAGGAUCACCCAUGUUGGGCGCAUC	56.5	236		
GCAUACAUUCGAGGAUAUCGGUGAACAAAUUAACGAGAAGGCGAUAGAAUGUUUAAUCUUAUAAACAUGAGGAUCACCCAUGUA			35.2	25.2

Sequence	apparent Kd [1] [nM]	apparent Kd [2] [nM]	apparent Kd [3] [nM]	apparent Kd [4] [nM]
GCAUACAUUCGAGGAUAUCGGUGAACAAAUUAACGAGAAGGCGAUAUAAUGUUUAAUCUUAUAAACAUGAGGAUCACCCAUGUA			76.9	31.2
GCAUAUAUAUAAGGAUAUGCAUCACUGAGAAAUUUAGUGAGGAAGAUCACAUGAGGAUCACCCAUGUAGAAGGUAUAUAUGUGC	8.18	46		
GCAUCCAUAGUGAGGAUAUACCUCUGGAUACAUAGGUAGAAGGCACAUGAGGAUCACCCAUGUUCCUAGGAUGC	20.2	40.1		
GCAUGAAAUGUGAGGAUAUACCUCUGGAUACAUAGGUAGAAGGCACAUGAGGAUCACCCAUGUCCUAAACAUGC	34.7	42.2		
GCAUGAGACUAAGGAUAUGAUGUACCUAUAUGUGACAUGAGGAUCACCCAUGUGGUAAGUAUGAUUCAGAAGGUAGAGAUAUGC			67.8	28.3
GCAUGCAAGUAGAAGGUCGGAUAUUUUGAUACCGAAGGAUAUACAGAAUCAUAUCCACAUGAUAACAUGAGGAUCACCCAUGUA	21.4	26.7		
GCAUUGAUAGCAGGAUAUAUGUUUCCUACAUGAGGAUCACCCAUGUAGGUGAUCAGCCGAGAAAAGUAGAAGGGCUAUCAAUGC			15.6	14.1
GCAUUUUAUGCAGGAUAUUGUCUUUGGAUUAAACAAGAAGGGCAUAACAUGAGGAUCACCCAUGUUUUAUAGGUAUAUAUGUUC	14.2	21.6		
GCCAACUAAUGAGGAUAUGGCACCUUAUUGGUGCCAGAAGGCAUGUCAAUUGACAUGAGGAUCACCCAUGUAUUAUAGUUGGCG			878	109
GCCAGCGCAUGAGGAUAUGCUCCCGUUUCGGGAGCAGAAGGCAUGUCAUAAGACAUGAGGAUCACCCAUGUAGUUAAGAUGGCA			258	13.6
GCCAGGCAUGUAGGAUAUCCAUUGCGUCGCGUUGGAGAAGGGCAGCACACAUGAGGAUCACCCAUGUGGUCUCCCAUGAUGUGU	209	223		
GCCAUCCUAUGAGGAUAUGACACCGAAACGGUGUCAGAAGGCAUGUCGAUAGACAUGAGGAUCACCCAUGUUUACAGGAUGGCA			132	22
GCCAUCGCAUGAGGAUAUGCUCCGGUUUCCGGAGCAGAAGGUAUGUCAUAUGACAUGAGGAUCACCCAUGUAGUUAAGAUGGCA			571	54.7
GCCAUCGCAUGAGGAUAUGCUCGGGUUUCCCGAGCAGAAGGCAUGUAAUAAAACAUGAGGAUCACCCAUGUAGUUAAGAUGGCA			8.29	5.36
GCCAUCGCAUGAGGAUAUGCUCGGGUUUCCCGAGCAGAAGGCAUGUCGUAAGACAUGAGGAUCACCCAUGUAGUUAAGAUGGCA			915	76.8
GCCAUCGCAUGAGGAUAUGGUCAGCUUUGCUGACCAGAAGGCAUGUCAAUAGACAUGAGGAUCACCCAUGUAGUUAAGAUGGCA			797	54
GCCAUCGUAUGAGGAUAUGGCACCGAAACGGUGCCAGAAGGCAUGUCAAUAGACAUGAGGAUCACCCAUGUGUUAUCGAUGGCC			84.9	11.7
GCCAUUGCAUGAGGAUAUGCUCCCGUUUCGGGAGCAGAAGGCAUGUCAUAAGACAUGAGGAUCACCCAUGUAUUUAAGAUGGCA			273	11.5
GCCGAACAUGAGGAUCACCCAUGUCUGGGUAAUUAAGGAUAUGGGAAGGCUUUGCCGUGGCCAGAAGGUGGUUAUC			171	108
GCCGAGUGAGGAUAUAGCCAGGUUCGAUAAGGUCGAAUCGGCUAGAAGGCACAUGAGGAUCACCCAUGUGGGUA	225	449		
GCCGCACAUGAGGAUCACCCAUGUAAUUACAUGGGAGGAUAUCAGUGCUCGAAAGAGCACUGAGAAGGCCUGAGGC			81.3	1070
GCCGGGUAGGCAGGAUAUCCUCGCGCAAACACAUGAGGAUCACCCAUGUACACAAAACGUGAUAUGGAGAAGGGCCGACCCACG			24.2	5.66
GCCGGGUGGGUAGGAUAUGGCUAUGUCUCAUUGCUAGAAGGACCAACUGCUACAUGAGGAUCACCCAUGUCGUAGUGCACCCGG			138	28.9
GCCGGUUCAGUUAGGAUAUUCGACACACCUCUCUAGAAGAAGGAACAUGAGGAUCACCCAUGUGAUUCCUACCG	46.7	56.6		
GCCGUAAGUGUGAGGAUAUACCUAUGGAUACAUAGGUAGAAGGCACAUGAGGAUCACCCAUGUUCUUAAUCGGC	130	296		
GCCGUCAACGUAGGAUAUCUUCAGCCACAGCACAUUGCUGUACAUGAGGAUCACCCAUGUCCUGGAGAGAAGGACGGACGGCAG			108	19.6
GCCUAGCCCAAGCCCACGGCAUCACAGGAUAUGCCGAUAACAUGAGGAUCACCCAUGUCAACUCCGCAGAAGGGUGAUAUCGUG			75.9	10
